Consider 14 compounds from PubChem BioAssay.

Activity calls are given as the source filed them.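 How the source made its calls, unless noted: active means GFP response above 150% of the DMSO level; inconclusive means fewer than 70 events counted for a yeast strain; inactive means the rest.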

Test [1] is described as follows: hit retest on RPL19A-GFP reporter strain – cell-based, S. cerevisiae, flow cytometry, cherry picks, mother/daughter gates, confirmation (AID 2270;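 active means GFP response below 50% of the DMSO control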). The settings on record: 3 h, at 10 µM, stronger effect = lower value, 100 = same GFP as DMSO wells. (Flow cytometry measures light scatter and fluorescence of single cells or particles in a stream.)
Test [2] in a line: yeast TOR pathway reporter LAP4-GFP change – cell-based, cherry picks, flow cytometry, mother/daughter gates, confirmation (AID 2271;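 active means GFP response above 150% of the DMSO control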;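 further: ratio of sample to DMSO plate mean so 100% equals DMSO level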). The conditions noted are these: S. cerevisiae LAP4-GFP strain, 3 h, at 10 µM, stronger effect = higher value, 100 means same as DMSO control. The method in brief: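 Material: Alexa 633-stained baker's yeast GFP-fusion strain; Compound dosing: single test-compound dose, 10 µM final; Incubation: 30 °C, 3 h compound incubation, rotating; Detection: HT flow cytometry, GFP fluorescence channel; Control set: positive rapamycin (400 ng/mL), negative DMSO.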

Test [3] is described as follows: TOR pathway reporter MEP2-GFP, retest of hits – S. cerevisiae, flow cytometry GFP, cherry picks, confirmation (AID 2272;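 active means GFP response above 150% of the DMSO control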;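 further: ratio of well signal to plate DMSO mean so 100% equals DMSO level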). The conditions noted are these: S. cerevisiae MEP2-GFP strain, 3 h, at 10 µM, stronger effect = higher value.
Test [4] is described as follows: yeast AGP1-GFP fluorescence change, single-dose – cell-based, flow cytometry, S. cerevisiae, cherry picks, confirmation (AID 2273).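 Further: median GFP channel fluorescence over the whole cell population gate.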 The settings on record: S. cerevisiae AGP1-GFP strain, 3 h, at 10 µM.
The nature of test [5]: TOR pathway CIT2 reporter hit retest – S. cerevisiae, GFP fusion, cherry picks, mother/daughter gates, confirmation (AID 2274). The conditions noted are these: S. cerevisiae CIT2-GFP strain, flow cytometry, 3 h, at 10 µM, stronger effect = higher value.
[6] abbreviates: measured here: daughter cell gate.
Setting [7] is: measured here: mother cell gate.
The mark [8] stands for this setting: measured here: daughter cell gate response.
Where [9] appears, read: measured here: mother cell gate response.

Regarding `CC(=O)Nc1ccc(-c2csc(NC(=O)c3ccc(C)o3)n2)cc1`, the GFP response vs DMSO was 98.4% (inactive) in test [1], 98.1% in test [1] (setting [6]), 99.8% in test [1] (setting [7]) and 100% (inactive) in test [3]. The results for the GFP response relative to DMSO in test [2], in test [2] (setting [8]) and in test [2] (setting [9]) were 97.9% (inactive), 99.2% and 98.3%, respectively. The GFP response, % of DMSO is 98.3% (inactive) in test [4], 105% (inactive) in test [5], 106% in test [5] (setting [6]) and 104% in test [5] (setting [7]).
As to `O=C(O)C1CCC(NSc2ccccc2[N+](=O)[O-])CC1` (centres undefined), the GFP response vs DMSO in test [1] was 98.2% (inactive); in test [1] (setting [6]), 95.9%; in test [1] (setting [7]), 95.2%; in test [3], 96.8% (inactive). Further, the GFP response relative to DMSO was 145% (inactive) in test [2], 133% in test [2] (setting [8]) and 157% in test [2] (setting [9]). Besides, the GFP response, % of DMSO was 101% (inactive) in test [4], 97.3% (inactive) in test [5], 99.2% in test [5] (setting [6]) and 94.4% in test [5] (setting [7]).
For the compound `O=c1cc(-c2c(F)c(F)c(F)c(F)c2F)oc2c(F)c(F)c(F)c(F)c12`, the GFP response vs DMSO in test [1] is 105% (inactive); in test [1] (setting [6]) it was 101%; in test [1] (setting [7]), 101%; in test [3], 131% (inactive). Further, the GFP response relative to DMSO is 145% (inactive) in test [2], 120% in test [2] (setting [8]) and 145% in test [2] (setting [9]). Besides, the GFP response, % of DMSO was 113% (inactive) in test [4], 132% (inactive) in test [5], 119% in test [5] (setting [6]) and 118% in test [5] (setting [7]).
Take `COc1ccc(CNC(=O)c2nc(S(=O)(=O)Cc3ccccc3)ncc2Cl)cc1`: the GFP response vs DMSO in test [1] is 102% (inactive); in test [1] (setting [6]), 104%; in test [1] (setting [7]), 101%; in test [3], 116% (inactive). Further, the results for the GFP response relative to DMSO in test [2], in test [2] (setting [8]) and in test [2] (setting [9]) were 107% (inactive), 107% and 108%, respectively. In addition, the GFP response, % of DMSO in test [4] was 103% (inactive); in test [5], 106% (inactive); in test [5] (setting [6]), 106%; in test [5] (setting [7]), 105%.
Regarding `COc1ccc([N+](=O)[O-])c(S(=O)(=O)c2ccccc2)n1`, the GFP response vs DMSO was 93.7% (inactive) in test [1], 95.8% in test [1] (setting [6]), 90.8% in test [1] (setting [7]) and 112% (inactive) in test [3]. The GFP response relative to DMSO is 195% (active) in test [2], 170% in test [2] (setting [8]) and 204% in test [2] (setting [9]). The GFP response, % of DMSO was 113% (inactive) in test [4], 86% (inactive) in test [5], 96.8% in test [5] (setting [6]) and 75.8% in test [5] (setting [7]).
As for `COc1cc(NC(=O)c2cccc([N+](=O)[O-])c2)ccc1NC(=O)c1cc2ccccc2o1`, the GFP response vs DMSO in test [1] was 98% (inactive); in test [1] (setting [6]), 99.9%; in test [1] (setting [7]) it was 97.8%; in test [3] it was 101% (inactive). The GFP response relative to DMSO in test [2] is 94.9% (inactive); in test [2] (setting [8]) it was 98.2%; in test [2] (setting [9]), 95.1%. The GFP response, % of DMSO is 100% (inactive) in test [4], 107% (inactive) in test [5], 105% in test [5] (setting [6]) and 108% in test [5] (setting [7]).
Turning to `CCCCNC(=O)c1c(O)c2cccc3c2n(c1=O)CCC3`, the GFP response vs DMSO in test [1] was 98.8% (inactive); in test [1] (setting [6]) it was 98.4%; in test [1] (setting [7]) it was 99.8%; in test [3], 100% (inactive). Besides, the GFP response relative to DMSO in test [2] is 97.4% (inactive); in test [2] (setting [8]), 95.6%; in test [2] (setting [9]), 100%. Besides, the GFP response, % of DMSO was 100% (inactive) in test [4], 97.8% (inactive) in test [5], 96.5% in test [5] (setting [6]) and 97.7% in test [5] (setting [7]).
Take `CCOc1ccccc1C1N=C(c2ccc(OC)cc2)CC(c2ccccc2O)N1` (centres undefined): the GFP response vs DMSO in test [1] was 102% (inactive); in test [1] (setting [6]), 103%; in test [1] (setting [7]), 100%; in test [3] it was 105% (inactive). The GFP response relative to DMSO was 106% (inactive) in test [2], 99.7% in test [2] (setting [8]) and 109% in test [2] (setting [9]). Besides, the GFP response, % of DMSO in test [4] was 102% (inactive); in test [5], 110% (inactive); in test [5] (setting [6]), 108%; in test [5] (setting [7]), 109%.
As for `O=C(Sc1cccc2cccnc12)c1ccccc1Br`, the GFP response vs DMSO is 96.8% (inactive) in test [1], 92.3% in test [1] (setting [6]), 98.5% in test [1] (setting [7]) and 122% (inactive) in test [3]. For the same compound, the GFP response relative to DMSO in test [2] was 151% (active); in test [2] (setting [8]), 144%; in test [2] (setting [9]) it was 153%. In addition, the GFP response, % of DMSO was 95.8% (inactive) in test [4], 114% (inactive) in test [5], 115% in test [5] (setting [6]) and 112% in test [5] (setting [7]).
With `CC(C(=O)NCCc1ccc(F)cc1)N1CCN(Cc2ccccc2)CC1` (centres undefined), the GFP response vs DMSO in test [1] was 96.5% (inactive); in test [1] (setting [6]), 97%; in test [1] (setting [7]), 96.8%; in test [3], 102% (inactive). The GFP response relative to DMSO is 98.7% (inactive) in test [2], 100% in test [2] (setting [8]) and 101% in test [2] (setting [9]). The GFP response, % of DMSO is 98.5% (inactive) in test [4], 95.2% (inactive) in test [5], 96.5% in test [5] (setting [6]) and 95.5% in test [5] (setting [7]).
In the case of `Cc1ccc(C(=O)Nc2nnc(CC(=O)N/N=C/c3ccc(O)c(O)c3)s2)cc1`, the GFP response vs DMSO in test [1] was 97.8% (inactive); in test [1] (setting [6]), 99%; in test [1] (setting [7]) it was 95.9%; in test [3], 103% (inactive). Besides, the GFP response relative to DMSO in test [2] is 94.1% (inactive); in test [2] (setting [8]), 92.9%; in test [2] (setting [9]), 95.4%. Besides, the GFP response, % of DMSO in test [4] was 104% (inactive); in test [5] it was 103% (inactive); in test [5] (setting [6]), 103%; in test [5] (setting [7]), 104%.
With `Cc1ccc(N2C3=C(C(=O)CC(C)(C)C3)C(c3cn(C)nc3C)C3=C2CC(C)(C)CC3=O)cc1`, the GFP response vs DMSO in test [1] was 105% (inactive); in test [1] (setting [6]) it was 102%; in test [1] (setting [7]), 104%; in test [3], 131% (inactive). Moreover, the GFP response relative to DMSO in test [2] is 119% (inactive); in test [2] (setting [8]) it was 122%; in test [2] (setting [9]), 117%. Also, the GFP response, % of DMSO in test [4] was 103% (inactive); in test [5], 134% (inactive); in test [5] (setting [6]), 132%; in test [5] (setting [7]), 132%.
Regarding `CC(=O)Nc1cccc(C(=O)/C=C/c2ccc(C)cc2)c1`, the GFP response vs DMSO in test [1] is 95.8% (inactive); in test [1] (setting [6]), 96.8%; in test [1] (setting [7]) it was 95.1%; in test [3], 110% (inactive). Also, the results for the GFP response relative to DMSO in test [2], in test [2] (setting [8]) and in test [2] (setting [9]) were 117% (inactive), 115% and 120%, respectively. Moreover, the GFP response, % of DMSO in test [4] was 102% (inactive); in test [5], 103% (inactive); in test [5] (setting [6]), 103%; in test [5] (setting [7]) it was 102%.
As to `Cc1cccn2c(N)c(-c3ccccc3)nc12`, the GFP response vs DMSO in test [1] was 97.4% (inactive); in test [1] (setting [6]), 97.3%; in test [1] (setting [7]), 97.1%; in test [3], 106% (inactive). The GFP response relative to DMSO in test [2] was 95.3% (inactive); in test [2] (setting [8]), 96.5%; in test [2] (setting [9]), 90.6%. Besides, the GFP response, % of DMSO in test [4] is 102% (inactive); in test [5] it was 104% (inactive); in test [5] (setting [6]), 102%; in test [5] (setting [7]), 96.8%.
